Columns and labels:
Scribble PDZ1 domain = assay: X-ray crystal structure of Scribble PDZ1/SGEF-PDZpeptide complex; assay type: binding, human; settings: 1.1 Å, PDB ID 6MYE
MDCK cells [1] = assay: Actomyosin organization by IF; assay type: cell-based, canine
SGEF = assay: Coimmunoprecipitation of Dlg1 constructs with SGEF, HEK293FT lysates; assay type: binding, Human; settings: WB
Method in brief: (§1)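 HEK293FT cells were co-transfected by calcium phosphate; medium was changed at 24 h and cells harvested at 48 h. Lysis was in Tris-HCl pH 7.4, MgCl2, 150 mM NaCl, 1% Triton X-100 and protease inhibitors. Equal protein was incubated with GFP-Trap beads for 1 h at 4°C, washed four times, then immunoblotted with anti-GFP and anti-myc (or anti-His).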

MDCK cells [2] = assay: Zigzag index of tight junctions; assay type: cell-based, canine; settings: compared with SGEF KD; Fig. 9 J
MDCK cells [3] = assay: Height of MDCK monolayer, confocal XZ; assay type: cell-based, canine; settings: average, n = 50 cells; Fig. 9 I
Method in brief: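 Confocal XZ sections of confluent control, SGEF-knockdown and rescue MDCK monolayers were acquired on a Leica SP8. Cells were stained for E-cadherin, β-catenin and nuclei, or for F-actin and Hoechst, and monolayer height was measured.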

Dlg1 = assay: Coimmunoprecipitation of SGEF constructs with GFP-Dlg1, HEK293FT lysates; assay type: binding, Mouse; settings: GFP-trap nanobodies, WB
Method in brief: as §1

Xenopus embryos = assay: Junctional localization in gastrula-stage embryos; assay type: in vivo, Xenopus laevis; settings: live confocal, mNeon-tagged
Method in brief: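 Embryos were microinjected in the animal hemisphere with mRNAs, either at the two-cell stage (each cell twice) or at the four-cell stage (once). They were raised to gastrula stage (10.5–12) and live-imaged by confocal. mNeon-tagged protein was coexpressed with BFP-ZO-1 (tight junction marker) and PLEKHA7-mCherry (adherens junction marker), and the junctional-to-cytosolic intensity ratio was quantified.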

Scribble = assay: Coimmunoprecipitation of SGEF constructs with GFP-Scribble, HEK293FT lysates; assay type: binding, Human; settings: GFP-trap nanobodies, WB
[4] = test system: Scribble/SGEF/Dlg1 ternary complex; assay: Coprecipitation of Scribble with GFP-Dlg1; assay type: binding; settings: HA-Scribble and GFP-Dlg1 coexpressed, IP anti-GFP, HEK293

## ac-KPNGLLITDFPVEDCONH2 [SGEF-PDZpeptide]
Scribble PDZ1 domain
  accessible surface area covered by peptide: ~500 Å^2
  binding register in the PDZ pockets: novel interactions through pockets near the α1 helix in Scribble PDZ1 (S+1 pocket), which accommodate the P+1 Pro in SGEF
  residues of peptide interacting with Scribble PDZ domain: 11 residues

## Cc1ccc2c(c1)C(=O)C1(O)CCN(c3ccccc3)C1=N2 (centres unmarked) [blebbistatin, reference compound]
MDCK cells [1]; 16 h, blebbistatin vs Y-27632
  relative strength of effect on actomyosin array and stress fibers: stronger effect than Y-27632

B1: Dlg1 C-terminal construct: C-terminal half of Dlg1 comprising the SH3 and GUK domains (protein)
chain: KRSLYVRALFDYDKTKDSGLPSQGLNFKFGDILHVINASDDEWWQARQVTPDGESDEVGVIPSKRRVEKKERARLKTVKFNSKTRDKGEIPDDMGSKGLKHVTSNASDSESSYRGQEEYVLSYEPVNQQEVNYTRPVIILGPMKDRINDDLISEFPDKFGSCVPHTTRPKRDYEVDGRDYHFVTSREQMEKDIQEHKFIEAGQYNNHLYGTSVQSVREVAEKGKHCILDVSGNAIKRLQIAQLYPISIFIKPKSMENIMEMNKRLTEEQARKTFERAMKLEQEFTEHFTAIVQGDTLEDIYNQVKQIIEEQSGSYIWVPAKEKL
modifications: left off: GFP (inferred from the legend of Figure 2), end not stated, kept
SGEF
  interaction with SGEF: able to bind efficiently to SGEF

B2: GUK domain alone: Dlg1 GUK domain, 699–893 (protein, UniProt Q12959 699-893, looked up, fragment)
chain: YVLSYEPVNQQEVNYTRPVIILGPMKDRINDDLISEFPDKFGSCVPHTTRPKRDYEVDGRDYHFVTSREQMEKDIQEHKFIEAGQYNNHLYGTSVQSVREVAEKGKHCILDVSGNAIKRLQIAQLYPISIFIKPKSMENIMEMNKRLTEEQARKTFERAMKLEQEFTEHFTAIVQGDTLEDIYNQVKQIIEEQSG
modifications: GUK domain
SGEF
  interaction with SGEF: able to interact with SGEF

B3: SGEF 1–400: minimum region required to bind Scribble and Dlg1, no catalytic activity (protein)
chain: MDGESEVDFSSNSITPLWRRRSIPQPHQVLGRSKPRPQSYQSPNGLLITDFPVEDGGTLLAAQIPAQVPTASDSRTVHRSPLLLGAQRRAVANGGTASPEYRAASPRLRRPKSPKLPKAVPGGSPKSPANGAVTLPAPPPPPVLRPPRTPNAPAPCTPEEDLTGLTASPVPSPTANGLAANNDSPGSGSQSGRKAKDPERGLFPGPQKSSSEQKLPLQRLPSQENELLENPSVVLSTNSPAALKVGKQQIIPKSLASEIKISKSNNQNVEPHKRLLKVRSMVEGLGGPLGHAGEESEVDNDVDSPGSLRRGLRSTSYRRAVVSGFDFDSPTSSKKKNRMSQPVLKVVMEDKEKFSSLGRIKKKMLKGQGTFDGEENAVLYQNYKEKALDIDSDEESEPKE
modifications: left off: myc (inferred from the legend of Figure 2), end not stated, kept
MDCK cells [2]
  zigzag index (in words): increased significantly
MDCK cells [3]
  cell height: 2.57 ± 0.049 µm
MDCK cells [1]; myosin II staining, SGEF KD background
  rescue of increased contractility: able to rescue the increase in contractility
Dlg1
  interaction with Dlg1: able to bind to Dlg1

B4: SGEF 1–227: SGEF deletion mutant, binds to Scribble but not to Dlg1 (protein)
chain: MDGESEVDFSSNSITPLWRRRSIPQPHQVLGRSKPRPQSYQSPNGLLITDFPVEDGGTLLAAQIPAQVPTASDSRTVHRSPLLLGAQRRAVANGGTASPEYRAASPRLRRPKSPKLPKAVPGGSPKSPANGAVTLPAPPPPPVLRPPRTPNAPAPCTPEEDLTGLTASPVPSPTANGLAANNDSPGSGSQSGRKAKDPERGLFPGPQKSSSEQKLPLQRLPSQENEL
modifications: left off: myc (inferred from the legends of Figures 1 and 2), end not stated, kept
Xenopus embryos
  localization at apical junctional complex: localized efficiently to the AJC
MDCK cells [3]
  cell height: 2.99 ± 0.065 µm
Scribble
  interaction with Scribble: sufficient to interact with Scribble
Dlg1
  interaction with Dlg1: did not interact with Dlg1

B5: SGEF 1–414: N-terminal half of SGEF, ends just before DH-PH domain (protein)
chain: MDGESEVDFSSNSITPLWRRRSIPQPHQVLGRSKPRPQSYQSPNGLLITDFPVEDGGTLLAAQIPAQVPTASDSRTVHRSPLLLGAQRRAVANGGTASPEYRAASPRLRRPKSPKLPKAVPGGSPKSPANGAVTLPAPPPPPVLRPPRTPNAPAPCTPEEDLTGLTASPVPSPTANGLAANNDSPGSGSQSGRKAKDPERGLFPGPQKSSSEQKLPLQRLPSQENELLENPSVVLSTNSPAALKVGKQQIIPKSLASEIKISKSNNQNVEPHKRLLKVRSMVEGLGGPLGHAGEESEVDNDVDSPGSLRRGLRSTSYRRAVVSGFDFDSPTSSKKKNRMSQPVLKVVMEDKEKFSSLGRIKKKMLKGQGTFDGEENAVLYQNYKEKALDIDSDEESEPKEQKSDEKIVIHHKPL
modifications: left off: myc (inferred from the legends of Figures 2 and 3), end not stated, kept
[4]
  formation of Scribble/SGEF/Dlg1 ternary complex: minimum SGEF mutant that can mediate the formation of the Scribble/SGEF/Dlg1 complex
Dlg1
  interaction with Dlg1: interacted efficiently with Dlg1

B6: SGEF 228–871: SGEF deletion mutant, binds to Dlg1 but not to Scribble (protein)
chain: LENPSVVLSTNSPAALKVGKQQIIPKSLASEIKISKSNNQNVEPHKRLLKVRSMVEGLGGPLGHAGEESEVDNDVDSPGSLRRGLRSTSYRRAVVSGFDFDSPTSSKKKNRMSQPVLKVVMEDKEKFSSLGRIKKKMLKGQGTFDGEENAVLYQNYKEKALDIDSDEESEPKEQKSDEKIVIHHKPLRSTWSQLSAVKRKGLSQTVSQEERKRQEAIFEVISSEHSYLLSLEILIRMFKNSKELSDTMTKTERHHLFSNITDVCEASKKFFIELEARHQNNIFIDDISDIVEKHTASTFDPYVKYCTNEVYQQRTLQKLLATNPSFKEVLSRIESHEDCRNLPMISFLILPMQRVTRLPLLMDTICQKTPKDSPKYEVCKRALKEVSKLVRLCNEGARKMERTEMMYTINSQLEFKIKPFPLVSSSRWLVKRGELTAYVEDTVLFSRRTSKQQVYFFLFNDVLIITKKKSEESYNVNDYSLRDQLLVESCDNEELNSSPGKNSSTMLYSRQSSASHLFTLTVLSNHANEKVEMLLGAETQSERARWITALGHSSGKPPADRTSLTQVEIVRSFTAKQPDELSLQVADVVLIYQRVSDGWYEGERLRDGERGWFPMECAKEITCQATIDKNVERMGRLLGLETNV
modifications: left off: myc (inferred from the legends of Figures 1 and 2), end not stated, kept
Xenopus embryos
  localization at apical junctional complex: predominantly cytosolic, with only a small fraction still targeted to junctions
Scribble
  interaction with Scribble: unable to bind
Dlg1
  interaction with Dlg1: able to bind efficiently to Dlg1

B7: SH3 domain by itself: Dlg1 SH3 domain, 536–636 (protein, UniProt Q12959 536-636, looked up, fragment)
chain: GQAVTIVAQYRPEEYSRFEAKIHDLREQMMNSSISSGSGSLRTSQKRSLYVRALFDYDKTKDSGLPSQGLNFKFGDILHVINASDDEWWQARQVTPDGESD
modifications: SH3 domain
SGEF
  interaction with SGEF: no detectable binding
